PLC-gamma1 inh – PLC-gamma1 (human) inhibition, primary screen | inhibition, % at 12.2 µM | actives 0.84% (n = 370,000) | purified PLC-gamma1, fluorogenic substrate, fluorescence | P19174 | AID 720700; in the data active = inhibition above about 9.5%
Target sequence (P19174 whole entry, looked up): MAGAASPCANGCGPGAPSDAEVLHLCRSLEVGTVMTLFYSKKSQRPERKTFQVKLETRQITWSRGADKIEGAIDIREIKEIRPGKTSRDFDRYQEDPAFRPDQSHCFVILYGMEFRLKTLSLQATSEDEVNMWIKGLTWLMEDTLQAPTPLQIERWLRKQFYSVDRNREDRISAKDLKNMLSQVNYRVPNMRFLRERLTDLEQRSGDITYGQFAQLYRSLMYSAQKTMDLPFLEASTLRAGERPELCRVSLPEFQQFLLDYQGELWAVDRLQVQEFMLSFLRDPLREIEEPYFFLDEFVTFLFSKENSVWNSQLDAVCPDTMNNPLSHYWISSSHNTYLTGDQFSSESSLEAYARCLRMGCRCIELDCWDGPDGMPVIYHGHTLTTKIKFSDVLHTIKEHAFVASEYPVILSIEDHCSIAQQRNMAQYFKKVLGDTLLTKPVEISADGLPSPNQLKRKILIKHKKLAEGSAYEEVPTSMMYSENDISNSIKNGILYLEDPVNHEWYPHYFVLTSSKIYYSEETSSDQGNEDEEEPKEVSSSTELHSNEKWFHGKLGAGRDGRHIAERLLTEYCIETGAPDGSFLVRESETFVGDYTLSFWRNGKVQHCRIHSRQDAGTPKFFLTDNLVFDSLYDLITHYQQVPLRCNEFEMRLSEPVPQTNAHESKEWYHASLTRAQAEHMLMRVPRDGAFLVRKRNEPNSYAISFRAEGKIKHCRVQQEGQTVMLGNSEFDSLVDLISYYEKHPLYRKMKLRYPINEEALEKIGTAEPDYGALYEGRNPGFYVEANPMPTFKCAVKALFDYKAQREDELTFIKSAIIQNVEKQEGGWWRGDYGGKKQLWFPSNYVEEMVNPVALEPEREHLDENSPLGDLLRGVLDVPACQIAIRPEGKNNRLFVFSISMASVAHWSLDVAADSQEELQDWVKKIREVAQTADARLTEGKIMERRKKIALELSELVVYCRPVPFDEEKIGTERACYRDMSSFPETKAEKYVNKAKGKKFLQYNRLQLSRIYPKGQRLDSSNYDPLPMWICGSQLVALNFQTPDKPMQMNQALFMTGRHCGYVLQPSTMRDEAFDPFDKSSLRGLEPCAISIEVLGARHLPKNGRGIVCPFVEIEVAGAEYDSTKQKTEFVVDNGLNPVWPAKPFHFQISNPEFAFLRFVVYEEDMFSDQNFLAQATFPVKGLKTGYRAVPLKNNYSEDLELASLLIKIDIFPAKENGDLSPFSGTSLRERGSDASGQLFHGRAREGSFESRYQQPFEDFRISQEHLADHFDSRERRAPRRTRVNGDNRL
PLC-beta3 inh – PLC-beta3 (human) inhibition, primary screen; Purified PLC-beta3, fluorogenic substrate, fluorescence; inhibition, % at 12.2 µM; actives 0.18% (n = 370,000); AID 720704;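 note: 0% = median of compound wells on plate and 100% = full blocker control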
ADAM17 inh – ADAM17 inhibition, QFRET primary screen; recombinant ADAM17, EDANS/DABCYL FRET peptide cleavage; inhibition, % at 6.95 µM; actives 0.83% (n = 370,000); AID 720648;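 active = inhibition above the mean of compounds lying between control limits plus 3 SD, set per campaign, cut at about 8.5% in these data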;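 note: 0% = DMSO-only wells as the low control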
ADAM10 inh – ADAM10 inhibition, QFRET primary screen; O14672; recombinant ADAM10, EDANS/DABCYL FRET peptide cleavage, 3 h; inhibition, % at 7 µM; actives 0.62% (n = 370,000); AID 720582;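 active = inhibition above a per-campaign cutoff equal to the mean of compounds falling between control-based bounds plus 3 SD, cut at about 20% in these data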;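 note: 0% = DMSO wells while the 100% control is not disclosed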
TbMetRS inhib – blocks T. brucei methionyl-tRNA synthetase activity. purified T. brucei MetRS, ATP depletion, Kinase-Glo luminescence. inhibition, % at 11.9 µM. actives 0.4% (n = 360,000);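 active = inhibition above a per-plate cutoff of the control wells' mean inhibition plus 3 SD, cut at about 5.5% in these data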;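 note: 0% = DMSO wells median and 100% = median of wells with control inhibitor compound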
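Test system – parasite MetRS enzyme · Reagent – substrates ATP, L-methionine and bulk Escherichia coli tRNA · Doses – 11.9 µM compound single dose, 0.9% DMSO · Times – 15 min enzyme-compound preincubation, 2 h reaction, 10 min detection, 25 °C · Signal – Kinase-Glo luminescence, ATP depletion format · Controls – DMSO-only wells as low control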
PLCgamma1 ctr – PLC-gamma1 inhibition, counter-screen for PLC-beta3 hits | shares compounds with PLC-gamma1 inh | purified PLC-gamma1, fluorogenic substrate, fluorescence | inhibition, % at 12.3 µM | actives 3.1% (n = 3,300) | AID 743258; in the data active = inhibition above about 9.5%
PLCb3 confirm – human PLC-beta3 inhibition, confirmation. shares compounds with PLC-gamma1 inh. purified PLC-beta3, fluorogenic substrate fluorescence. inhibition, % at 12.3 µM. actives 1% (n = 3,300). AID 743261
* hit, by the source's call; nt = no result given. Most compounds without a hit are left out; they make up all but 2.3% or so of the library. Cut-off read from the data, not from the text of the source, unless noted: active = inhibition above about 11%; inactive = the rest.

SMILES	PLC-gamma1 inh	PLC-beta3 inh	ADAM17 inh	ADAM10 inh	TbMetRS inhib	PLCgamma1 ctr	PLCb3 confirm
Cc1ccsc1C(=O)N1CCCC(C)(C(=O)O)C1 (stereo unspecified)	-1	-3	-1	7	0	nt	nt
COc1ccc(CNCCS(=O)(=O)NCc2ccc(OC)cc2)cc1	13*	3	3	-2	0	-8	-2
O=c1cc(N2CCN(c3cccc(Cl)c3Cl)CC2)[nH]c(=O)n1C1CCCCC1	-2	0	-2	2	nt	nt	nt
COc1cc(S(=O)(=O)N2CCOCC2)ccc1NC(=O)COC(=O)c1cc(OC)c(OC)c(OC)c1	1	2	1	-1	0	nt	nt
CCOc1cc(/C=C2/C(=O)N(c3ccccc3)N=C2C)ccc1OC(=O)c1ccco1	10*	3	3	-1	0	-4	-3
O=C1CC(c2ccc(Cl)cc2)c2c(O)cc(O)cc2O1 (stereo unspecified)	10*	-1	6	13	0	-6	-3
COc1ccccc1/C=C1\SC(=S)N(CCC(=O)Nc2nnc(C)s2)C1=O	0	-7	-1	-4	0	nt	nt
Cc1ccc(O)c(C(=O)c2cnc3c(c2)COc2ccccc2-3)c1	14*	-5	-1	3	-1	-15	-11
O=C(O)c1cc2c(cc1Cl)N1CCCCCC1=NS2(=O)=O	19*	0	2	2	0	-6	-1
OC1OC2COC(c3ccccc3)OC2C(O)C1O (stereo unspecified)	6	11*	1	-8	nt	-5	-4
Cc1cc(NC(=O)c2ccco2)no1	18*	5	0	4	0	-3	1
COc1ccccc1/C=C/C(=O)OCCN1C(=O)c2ccccc2C1=O	11*	-4	3	-9	-1	-14	-12
CC(=O)N1CCN(C(C(=O)Nc2c(C)cccc2C)c2cccc(F)c2)CC1 (stereo unspecified)	2	2	-5	-14	-1	nt	nt
O=C(NCc1ccco1)c1cccc2c1C(=O)c1ccc(N3CCC(N4CCCCC4)CC3)cc1S2(=O)=O	-90	-125	1	-1	-1	nt	nt
Nc1ccc(C(=O)N/N=C/c2cccc(Oc3ccccc3)c2)cc1	-73	-94	2	-5	0	nt	nt
O=C(CCC1CCCC1)Nc1ccon1	12*	4	3	5	0	-3	3
COC(=O)C1CN(Cc2cn(CCC3OCCO3)nn2)CCS(=O)(=O)N1Cc1ccc(F)cc1 (stereo unspecified)	-3	0	-5	-9	nt	nt	nt
CC(C)CCNC(=O)NC(=O)COC(=O)CNC(=O)C1CCCCC1	0	4	1	11	0	nt	nt
O=C(NC1CCCCC1)C(c1ccncc1)N(Cc1ccc2c(c1)OCO2)C(=O)c1cnsn1 (stereo unspecified)	6	11*	4	15	0	-6	-3
CCCCNC(=S)NNC(=O)c1csc(C)c1	3	23*	0	4	0	-5	16*
O=C(NNC(=O)c1ccc(F)cc1)c1ccncc1	11*	1	6	9	0	1	-1
Cc1cccc(C)c1-n1ncc(C(=O)NC2CCCC2)c1C1CCNCC1	15*	2	3	-1	1	0	6
CC(C)C[C@H](NC(=O)c1[nH]cnc1C(=O)N[C@@H](Cc1ccccc1)C(=O)OCc1ccccc1)C(=O)OCc1ccccc1	7	9	3	15	0	nt	nt
CCC1S/C(=N/N=C/c2cccs2)NC1=O (stereo unspecified)	15*	2	-3	4	-1	3	-2
O=S1(=O)C[C@H](N2CCN(CC3CC3)CC2)[C@@H](COCc2ccccc2)N1	3	3	-1	-3	1	nt	nt
SMILES	PLC-gamma1 inh	PLC-beta3 inh	ADAM17 inh	ADAM10 inh	TbMetRS inhib	PLCgamma1 ctr	PLCb3 confirm
O=C(C1CCC(CNS(=O)(=O)c2cccs2)CC1)N1CCCCC1 (stereo unspecified)	6	16*	5	6	-1	-4	-2
CC[C@@]1(c2ccccc2)C(=O)N(C(=O)OC)N1C(=O)OC	1	0	-2	2	0	nt	nt
CCC1(C)CN=C(c2ccccc2)NC1 (stereo unspecified)	5	3	2	-2	0	nt	nt
Cc1ccc(NC(=O)CCC(=O)OCC(=O)c2ccc(Oc3ccc([N+](=O)[O-])cc3)cc2)cc1C	11*	5	2	6	0	7	6
O=C(CCS(=O)(=O)c1ccccc1)Nc1cccc2c1C(=O)NC2=O	-7	-13	-20	-35	-1	nt	nt
CCOc1ccc(N2C(=O)CC(SCc3nc4ccccc4[nH]3)C2=O)cc1 (stereo unspecified)	-16	-17	-9	-5	2	nt	nt
CCOC(=O)c1c2c(n(C)c1C)C(=O)C(=O)c1ccc(Br)cc1-2	1	0	-4	-13	0	nt	nt
C=CCn1c(=O)/c(=C/c2ccsc2)s/c1=C(\C#N)C(=O)NCCN1CCOCC1	-1	-2	-5	-13	0	nt	nt
CCC(C)(C)NC(=O)C(c1ccc(OC)cc1)N(CC1CCCO1)C(=O)CCC(=O)Nc1cc(C)on1 (stereo unspecified)	1	2	-3	5	0	nt	nt
CCCCn1c(C(C)NC(=O)COC)nc2ccccc21 (stereo unspecified)	10*	1	0	-8	-1	-3	-15
CCOC(=O)C1=CN(C(C)C)CCC1=O	-1	1	2	-7	-3	nt	nt
COc1ccc(C)cc1NC(=O)CSc1nnc2ccc(-c3ccncc3)nn12	-56	-8	-5	-3	0	nt	nt
O=S(=O)(c1ccc(NC(=S)NC23CC4CC(CC(C4)C2)C3)cc1)N1CCCCC1	-1	0	0	-3	0	nt	nt
Cc1ccc2cc(CCNC(=O)C3CCCC3)c(=O)[nH]c2c1	3	11*	1	-8	-1	-7	-2
CCC(C)(C(=O)NC1CCCC1)N(Cc1cccs1)C(=O)c1ccccn1 (stereo unspecified)	10*	-1	-5	2	-1	-7	-3
COc1ccc(C(=O)OCC(=O)Nc2sccc2C(N)=O)cc1[N+](=O)[O-]	1	-9	-6	-20	0	nt	nt
CC1=NN(c2ccc(Cl)cc2)C(=O)C1	13*	8	3	7	1	-6	-3
CC1CCN(S(=O)(=O)c2cccc3cccnc23)CC1	1	-9	1	3	0	nt	nt
O=C(CCSc1ccccc1)N1CCN(C(=O)c2ccco2)CC1	14*	2	4	7	0	-3	-4

Screening results (PubChem)
